The values that follow come from ChEMBL document CHEMBL3425511 (J Med Chem, 2015).

pIC50: −log10 of the molar value. The source made the active and inactive calls.

Data set [1] addresses T1, Transient receptor potential cation channel subfamily V member 1 (Homo sapiens, UniProt Q8NER1). Nature of the data set: Antagonist activity at recombinant human TRPV1 expressed in HEK293 cells assessed as inhibition of capsaicin-induced Ca2+ influx preincubated for 5 mins followed by capsaicin challenge. The class given is cell-based.
For data set [2], the species on record is Rattus norvegicus. Nature of the data set: Drug metabolism in rat assessed as formation of (trans)-1-(2-{2-[2-(4-Trifluoromethyl-phenyl)-vinyl]-1H-benzoimidazol-5-yl}-phenyl)-ethanone. The class given is ADME, organism-based. To be noted: in vivo.
A short description of data set [3]: (§1) Metabolic stability in rat liver microsomes assessed as compound remaining after 10 mins. It is filed as ADME. To be noted: liver microsomes, read-out: Stability. The essentials:
(§2)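 Compound incubated 10 min with liver microsomes of the stated species; amount of parent remaining reported as percent.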
Background: Microsomes from liver hold many membrane-bound enzymes, among them those of drug oxidation.

Data set [4] can be described thus: (§3) Metabolic stability in human liver microsomes assessed as compound remaining after 10 mins. To be noted: liver microsomes, read-out: Stability. It is filed as ADME. The procedure, abridged: as §2
A short description of data set [5]: Oral bioavailability in rat at 10 mg/kg. The class given is ADME, organism-based. To be noted: in vivo. The essentials: (§4)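 Oral dosing at 10 mg/kg as a solution of the sodium salt in 20% HPβCD, n = 4 animals per group.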
The target in data set [6] is T1, Transient receptor potential cation channel subfamily V member 1. The data set is described as follows: Antagonist activity at recombinant human TRPV1 expressed in HEK293 cells assessed as inhibition of capsaicin-induced Ca2+ influx at 1 uM preincubated for 5 mins followed by capsaicin challenge relative to control. It is filed as cell-based. The procedure, abridged: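 HEK293 cells stably expressing human TRPV1, loaded with Calcium 3 dye 35 min at 37 °C, then 25 min at room temperature. Compound added and Ca²⁺ read 5 min (FLIPR or FDSS) before capsaicin at ~EC80 (typically 0.020−0.030 μM final). Response normalised to 90 or 100 μM capsaicin (100%) and 0.6 pM (0%).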

Data set [7] relates to Rattus norvegicus. The data set is described as follows: Reversal of complete freund's adjuvant-induced thermal hypersensitivity in po dosed Sprague-Dawley rat after 60 mins. It is filed as functional. The essentials:
(§5)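 Male Sprague−Dawley rats (195−350 g), intraplantar CFA (100 μL, 1:1 CFA:saline) with testing 24 h later, or carrageenan-λ (200 μL, 10 mg/mL) with testing 3 h later. Radiant heat withdrawal latency, 10−15 s baseline, 20 s cutoff; rats with ≥25% latency drop kept. Oral dosing at 2.5 mL/kg. Percent reversal = (treatment − post)/(pre − post) × 100, scored blind.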

The subject of data set [8] is Rattus norvegicus. Nature of the data set: Reversal of complete freund's adjuvant-induced thermal hypersensitivity in po dosed Sprague-Dawley rat measured after 30 to 180 mins. The class given is functional, organism-based. The procedure, abridged: as §5
The test system of data set [9] is Liver microsome. The description is as §1. The class given is ADME. Particulars: microsomes, 10 min. The essentials:
as §2

In data set [10] the test system is Liver microsome. The description is as §3. The class given is ADME. Particulars: microsomes, 10 min. The procedure, abridged:
as §2

Data set [11] is filed under the species Rattus norvegicus. The data set is described as follows: Drug level in rat treated with (trans)-1-(2-{2-[2-(4-Trifluoromethyl-phenyl)-vinyl]-1H-benzoimidazol-5-yl}-phenyl)-ethanol. The class given is ADME, organism-based. Particulars: in vivo.
Data set [12] in a line: Half life in rat at 10 mg/kg, po. It is filed as ADME, organism-based. Further details: dose 10 mg/kg, route oral. To be noted: in vivo. The procedure, abridged: as §4
The nature of data set [13]: Clearance in rat at 2 mg/kg, iv. Particulars: in vivo. The arrangement: dose 2 mg/kg, route intravenous. The class given is ADME, organism-based. The procedure, abridged:
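Intravenous dosing at 2 mg/kg as a solution of the sodium salt in 20% HPβCD, n = 4 animals per group.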

In data set [14] the test system is Rattus norvegicus. The data set is described as follows: Reversal of complete freund's adjuvant-induced thermal hypersensitivity in po dosed Sprague-Dawley rat assessed as plasma concentration required to reach ED80 measured at 100 mins. It is filed as functional. The procedure, abridged: (§6)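 Rats dosed orally 100 min before radiant-heat testing. For CFA, plasma taken right after behavioural testing; for carrageenan, taken from a separate group dosed identically. Blood collected on lithium heparin and centrifuged, plasma stored at −80 °C. Plasma levels matching ED50 and ED80 (EC50/EC80) computed from the dose−response data.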

The test system of data set [15] is Rattus norvegicus. The data set is described as follows: Reversal of complete freund's adjuvant-induced thermal hypersensitivity in po dosed Sprague-Dawley rat assessed as plasma concentration required to reach ED50 measured at 100 mins. The class given is functional. The procedure, abridged:
as §6

The subject of data set [16] is Rattus norvegicus. The data set is described as follows: Reversal of complete freund's adjuvant-induced thermal hypersensitivity in po dosed Sprague-Dawley rat measured at 100 mins. It is filed as functional. The procedure, abridged:
as §5

The test system of data set [17] is Rattus norvegicus. Nature of the data set: Reversal of complete freund's adjuvant-induced thermal hypersensitivity in Sprague-Dawley rat at 10 mg/kg, po measured after 30 to 180 mins. It is filed as functional, organism-based. The arrangement: dose 10 mg/kg.
The test system of data set [18] is Rattus norvegicus. The data set is described as follows: Reversal of complete freund's adjuvant-induced thermal hypersensitivity in Sprague-Dawley rat at 30 mg/kg, po measured after 30 to 180 mins. It is filed as functional, organism-based. Further details: dose 30 mg/kg.
Data set [19] concerns Rattus norvegicus. The data set is described as follows: Reversal of complete freund's adjuvant-induced thermal hypersensitivity in po dosed Sprague-Dawley rat measured at 30 mins. It is filed as functional. The procedure, abridged:
as §5

For data set [20], the system named is Rattus norvegicus. The data set is described as follows: Reversal of complete freund's adjuvant-induced thermal hypersensitivity in po dosed Sprague-Dawley rat measured at 3 hrs. It is filed as functional. The procedure, abridged:
as §5

T1 sequence (Q8NER1 whole entry): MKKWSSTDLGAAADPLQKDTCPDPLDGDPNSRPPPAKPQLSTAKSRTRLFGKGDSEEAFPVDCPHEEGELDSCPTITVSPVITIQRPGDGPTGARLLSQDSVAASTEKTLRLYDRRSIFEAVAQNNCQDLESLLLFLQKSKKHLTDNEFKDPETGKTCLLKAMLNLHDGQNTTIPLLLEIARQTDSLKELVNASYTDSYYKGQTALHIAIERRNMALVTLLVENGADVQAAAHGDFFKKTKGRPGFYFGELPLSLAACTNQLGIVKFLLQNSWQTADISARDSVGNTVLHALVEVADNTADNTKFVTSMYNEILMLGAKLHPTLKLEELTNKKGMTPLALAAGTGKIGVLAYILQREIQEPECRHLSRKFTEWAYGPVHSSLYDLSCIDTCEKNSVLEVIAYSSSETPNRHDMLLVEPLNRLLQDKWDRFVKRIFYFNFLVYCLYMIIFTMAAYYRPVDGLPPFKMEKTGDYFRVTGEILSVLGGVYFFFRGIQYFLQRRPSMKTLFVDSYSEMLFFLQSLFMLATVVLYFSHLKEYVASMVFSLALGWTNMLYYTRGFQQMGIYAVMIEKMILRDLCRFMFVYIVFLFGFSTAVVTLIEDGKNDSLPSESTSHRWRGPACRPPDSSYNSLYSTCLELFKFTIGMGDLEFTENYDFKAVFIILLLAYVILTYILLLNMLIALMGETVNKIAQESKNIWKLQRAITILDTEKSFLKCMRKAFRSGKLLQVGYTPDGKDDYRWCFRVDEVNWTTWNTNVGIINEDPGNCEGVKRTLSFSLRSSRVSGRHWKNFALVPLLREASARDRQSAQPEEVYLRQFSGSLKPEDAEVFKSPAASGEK

Regarding `CC(C)(C)c1ccc(/C=C/c2nc3cc(-c4ccccc4C(N)=O)ccc3[nH]2)cc1`, the pIC50 (commonly the IC50 on a negative log10 scale, so that one unit is a factor of ten) in data set [1] was 7.40.
Consider `CC(O)c1ccccc1-c1ccc2[nH]c(/C=C/c3ccc(C(F)(F)F)cc3)nc2c1` (stereo not given), for which the Drug metabolism entry in [2] was “metabolite_detected”. Besides, the figures for the remaining at 10 min in [3] and in data set [4] were 89% and 97%, respectively. The bioavailability (usually the share of a dose that reaches the circulation, judged against a reference dose that is usually intravenous) in data set [5] amounted to 39%.
On to `CC(C)(C)c1ccc(/C=C/c2nc3cc(-c4ccc(C(N)=O)cc4)ccc3[nH]2)cc1`, for which the inhibition (in general, the share of the control response that was lost under treatment) in data set [6] turned out to be 10%.
`CC(=O)c1ccccc1-c1ccc2[nH]c(/C=C/c3ccc(C(C)(C)C)cc3)nc2c1`: the remaining at 10 min in data set [3] was determined as 43%; in data set [4], 12%. The pIC50 in data set [1] is 7.60.
On to `CC(C)(C)c1ccc(/C=C/c2nc3cc(-c4ccccc4NS(C)(=O)=O)ccc3[nH]2)cc1`, for which the remaining at 10 min was determined as 29% in data set [3] and 9% in [4].
For `CS(=O)(=O)Nc1ccccc1-c1ccc2[nH]c(/C=C/c3cccc(C(F)(F)F)c3)nc2c1`, the inhibition in [6] is 48%.
For the compound `CC(C)(O)c1ccccc1-c1ccc2[nH]c(/C=C/c3cccc(C(F)(F)F)c3)nc2c1`, the pIC50 in data set [1] was 8.31. Moreover, the Activity in data set [7] is 58%.
As for `CC(C)(O)c1ccccc1-c1ccc2[nH]c(/C=C/c3ccc(S(=O)(=O)C(F)(F)F)cc3)nc2c1`, in data set [1], the pIC50 was 7.72. In [8], the outcome was inactive.
As to `NS(=O)(=O)c1ccccc1-c1ccc2[nH]c(CCc3ccc(C(F)(F)F)cc3)nc2c1`, the Stability entry in data set [9] and in data set [10] was “Unstable” each time.
As for `CC(C)(O)c1ccccc1-c1ccc2[nH]c(/C=C/c3ccc(OC(F)(F)F)cc3)nc2c1`, the Stability entry in data set [9] and in data set [10] was “Stable” throughout. In addition, in [1], the pIC50 is 8.23. In addition, in [8], the outcome was inactive.
For `NS(=O)(=O)c1ccccc1-c1ccc2[nH]c(/C=C/c3ccc(OC(F)(F)F)cc3)nc2c1`, the Stability result in data set [9] is given as “Unstable”.
As for `CS(=O)(=O)Nc1ccccc1-c1ccc2[nH]c(/C=C/c3ccccc3C(F)(F)F)nc2c1`, the inhibition in data set [6] worked out at 44%.
Regarding `CC(=O)c1ccccc1-c1ccc2[nH]c(/C=C/c3ccc(C(F)(F)F)cc3)nc2c1`, the Drug metabolism result in [11] is “metabolite_detected”.
As for `CC(C)(O)c1ccccc1-c1ccc2[nH]c(C#Cc3ccc(C(F)(F)F)cc3)nc2c1`, the Stability entry in data set [9] and in data set [10] was “Stable” each time. Also, in data set [1], the pIC50 was 8.35.
As to `CS(=O)(=O)Nc1ccccc1-c1ccc2[nH]c(/C=C/c3ccc(C(F)(F)F)cc3)nc2c1`, in [12], the half-life (commonly how long it takes for the measured level to halve) was 4 h. The remaining at 10 min in data set [3] was determined as 50%; in data set [4] it was 85%. In data set [5], the bioavailability stood at 65%. Besides, the clearance (usually the rate of elimination divided by the concentration) in data set [13] came to 13 mL/min/kg. The pIC50 in data set [1] is 8.00. Further, in [7], the Activity result was “Dose-dependent effect”. Moreover, in data set [7] (Rattus norvegicus, Sprague-Dawley, po, 1 h), the ED50 (usually the dose at which the effect has come halfway, by size or by number of responders) is 4.3 mg/kg.
On to `NS(=O)(=O)c1ccccc1-c1ccc2[nH]c(/C=C/c3cccc(OC(F)(F)F)c3)nc2c1`, for which the Stability entry in data set [9] is “Unstable”.
In the case of `CS(=O)(=O)Nc1ccccc1-c1ccc2[nH]c(/C=C/c3ccc(OCC(F)(F)C(F)(F)F)cc3)nc2c1`, in data set [6], the inhibition was determined as 63%.
The same measure, in the same setting: then `CC(=O)Nc1ccc(-c2ccc3[nH]c(/C=C/c4ccc(C(C)(C)C)cc4)nc3c2)cc1`, with 10%.
Regarding `CC(C)(O)c1ccccc1-c1ccc2[nH]c(CCc3ccc(C(F)(F)F)cc3)nc2c1`, the remaining at 10 min is 5% in [3] and 45% in [4]. In addition, the pIC50 in data set [1] is 8.55.
For `CC(C)(O)c1ccccc1-c1ccc2[nH]c(/C=C/c3ccc(Cl)cc3)nc2c1`, the Stability entry in data set [9] and in data set [10] was “Stable” in each case. The pIC50 in [1] was 8.24. The outcome in data set [8] was inactive.
`CC(C)c1ccc(/C=C/c2nc3cc(-c4ccccc4NS(C)(=O)=O)ccc3[nH]2)cc1`: the negative logarithm of the IC50 (pIC50) in [1] is 8.04.
`CC(C)(C)c1ccc(Cc2nc3cc(-c4ccccc4O)ccc3[nH]2)cc1`: in [6], the inhibition was 6%.
For `NS(=O)(=O)c1ccccc1-c1ccc2[nH]c(C#Cc3ccc(C(F)(F)F)cc3)nc2c1`, the pIC50 in data set [1] was 7.70.
For the compound `NS(=O)(=O)c1ccccc1-c1ccc2[nH]c(/C=C/c3ccc(C(F)(F)F)cc3)nc2c1`, the Activity in [14] turned out to be 62788 ng/mL. Moreover, in [15], the Activity was 1757 ng/mL. Moreover, in data set [16], the ED50 worked out at 2.6 mg/kg and the ED80 is 10.3 mg/kg.
Regarding `CC(C)(C)c1ccc(/C=C/c2nc3cc(-c4cccc(C(N)=O)c4)ccc3[nH]2)cc1`, in data set [6], the inhibition was 12%.
`CS(=O)(=O)Nc1ccccc1-c1ccc2[nH]c(/C=C/c3ccc(OC(F)(F)F)cc3)nc2c1`: the result in data set [17] was inactive. Further, the Stability result in data set [9] was “Stable”. In addition, in data set [1], the pIC50 was 7.77.
Turning to `Cc1ccc(-c2cc(C(F)(F)F)nn2-c2ccc(S(N)(=O)=O)cc2)cc1`, in data set [18], the outcome was Active.
For the compound `CC(C)(O)c1ccccc1-c1ccc2[nH]c(C#Cc3ccccc3)nc2c1`, the Stability entry in data set [9] and in data set [10] was “Stable” each time. The Activity in data set [19] is 71%; in [20], 41%. In data set [5], this compound came in with a bioavailability of 13%. In addition, in data set [1], the pIC50 is 8.55.
On to `CC(C)(C)c1ccc(CCCc2nc3cc(-c4ccccc4O)ccc3[nH]2)cc1`, for which the inhibition in [6] stood at 6%.
